Experimental data published in ChEMBL document CHEMBL4118256, “Second Generation of Mannich Base-Type Derivatives with in Vivo Activity against Trypanosoma cruzi” (J Med Chem, 2018).
Activity calls are given as the source filed them. No cut-off for these calls is given here.

How the values were obtained:
[1] = tested on: Trypanosoma cruzi; test: Trypanocidal activity against Trypanosoma cruzi MHOM/Pe/2011/Arequipa DTU 5 epimastigotes after 48 hrs by resazurin dye based assay; format: functional, organism-based; details: MHOM/Pe/2011/Arequipa DTU 5, 48 h
In short: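 Exponential-phase epimastigotes were seeded at 5×10^5 mL^-1 with compounds at 100–0.2 µM (DMSO 0.01% v/v) at 28 °C. After 48 h, resazurin was added for another 24 h. SDS was then added and absorbance read at 570 and 600 nm.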

[2] = Selectivity index, ratio of IC50 for African green monkey Vero cells to IC50 for Trypanosoma cruzi MHOM/Pe/2011/Arequipa DTU 5 epimastigotes; format: toxicity; details: read-out: Ratio IC50
In short: (§1)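 SI is Vero IC50 divided by the IC50 for the stated parasite form. For Vero cytotoxicity, cells were seeded at 1.25×10^4 mL^-1 with compounds at 1000–1 µM, incubated 48 h, then given resazurin for a further 24 h (72 h total), with absorbance read at 570/600 nm. Triplicate, four determinations.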

[3] = tested on: Trypanosoma cruzi; test: Trypanocidal activity against Trypanosoma cruzi MHOM/Pe/2011/Arequipa DTU 5 amastigotes infected in African green monkey Vero cells after 72 hrs by Giemsa-staining based microscopic assay; format: functional, organism-based; details: MHOM/Pe/2011/Arequipa DTU 5, Vero
In short: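 Vero cells were seeded at 1×10^4/well on coverslips. After 24 h they were infected with culture-derived trypomastigotes (MOI 1:10, 24 h), then washed. Compounds were added at 100–0.2 µM (DMSO 0.01% v/v) for 72 h at 37 °C, 5% CO2. Slides were methanol-fixed and Giemsa-stained; amastigotes and infected cells were counted over 500 host cells. IC50 was derived by curve fitting; triplicate wells, four separate determinations.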

[4] = tested on: Trypanosoma cruzi; test: Trypanocidal activity against Trypanosoma cruzi MHOM/Pe/2011/Arequipa DTU 5 trypamastigotes derived from infected Balb/c albino mouse after 24 hrs by resazurin dye based assay; format: functional, organism-based; details: MHOM/Pe/2011/Arequipa DTU 5, 24 h
In short: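 Bloodstream trypomastigotes taken from mice at peak parasitaemia were seeded at 2×10^6 mL^-1 in RPMI with 10% FBS. Compounds were added at 50–0.2 µM and incubated 24 h at 37 °C, 5% CO2, then with resazurin for 4 h. SDS was added and absorbance read at 570/600 nm. IC50 was fitted; triplicate, four separate determinations.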

[5] = Selectivity index, ratio of IC50 for African green monkey Vero cells to IC50 for Trypanosoma cruzi MHOM/Pe/2011/Arequipa DTU 5 trypamastigotes derived from infected Balb/c albino mouse; format: toxicity; details: read-out: Ratio IC50; in short: as §1
[6] = Selectivity index, ratio of IC50 for African green monkey Vero cells to IC50 for Trypanosoma cruzi IRHOD/CO/2008/SN3 DTU 1 amastigotes infected in African green monkey Vero cells; format: toxicity; details: read-out: Ratio IC50; in short: as §1
[7] = Selectivity index, ratio of IC50 for African green monkey Vero cells to IC50 for Trypanosoma cruzi IRHOD/CO/2008/SN3 DTU 1 trypamastigotes derived from infected Balb/c albino mouse; format: toxicity; details: read-out: Ratio IC50; in short: as §1
[8] = Selectivity index, ratio of IC50 for African green monkey Vero cells to IC50 for Trypanosoma cruzi TINF/CH/1956/Tulahuen DTU 6 amastigotes infected in African green monkey Vero cells; format: toxicity; details: read-out: Ratio IC50; in short: as §1
[9] = Selectivity index, ratio of IC50 for African green monkey Vero cells to IC50 for Trypanosoma cruzi TINF/CH/1956/Tulahuen DTU 6 trypamastigotes derived from infected Balb/c albino mouse; format: toxicity; details: read-out: Ratio IC50; in short: as §1
[10] = tested on: Trypanosoma cruzi; test: Trypanocidal activity against Trypanosoma cruzi MHOM/Pe/2011/Arequipa DTU 5 amastigotes infected in African green monkey Vero cells assessed as infected cells at 50 uM after 72 hrs by Giemsa-staining based microscopic assay relative to control; format: functional
In short: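 Infected Vero cell cultures were exposed for 72 h to a range of concentrations. Infected cells were counted microscopically on Giemsa-stained preparations and expressed relative to infected untreated controls. Values are means of three separate determinations; IC50 was derived by curve fitting.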

[11] = tested on: Mus musculus; test: Toxicity in Balb/c mouse assessed as reduction in body mass at […], po once daily for 5 consecutive days starting from day 10 post infection relative to control; format: organism-based; parameters: scale not given: the % may be the effect or the level left; details: in vivo
In short: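 Infected female BALB/c mice, six per group, received oral doses of 20 mg·kg^-1/day for 5 consecutive days (total 100 mg·kg^-1) in 5% DMSO/0.5% HPMC vehicle, from day 10 or day 75 pi. Body mass and deaths were monitored during and after treatment.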

[12] = tested on: Trypanosoma cruzi; test: Antitrypanosomal activity against Trypanosoma cruzi MHOM/Pe/2011/Arequipa DTU 5 trypamastigotes infected in Balb/c mouse assessed as reduction in Ig-G level in serum at 100 mg/kg, po pretreated once daily for 5 consecutive days starting from day 10 post infection followed by cyclophosphamide-induced immunosuppression on day 100 post infection every 4 days for a maximum of 3 doses measured on day 127 post infection by ELISA; format: functional, organism-based
[13] = tested on: Trypanosoma cruzi; test: Antitrypanosomal activity against Trypanosoma cruzi MHOM/Pe/2011/Arequipa DTU 5 trypamastigotes infected in Balb/c mouse assessed as reduction in splenomegaly at 100 mg/kg, po once daily for 5 consecutive days starting from day 10 post infection measured on day 127 post infection relative to control; format: functional
[14] = tested on: Trypanosoma cruzi; test: Antitrypanosomal activity against Trypanosoma cruzi MHOM/Pe/2011/Arequipa DTU 5 trypamastigotes infected in Balb/c mouse assessed as reduction in splenomegaly at 100 mg/kg, po once daily for 5 consecutive days starting from day 75 post infection measured on day 127 post infection relative to control; format: functional
[15] = tested on: Mus musculus; test: (§2) Cardiotoxicity in Balb/c mouse infected with Trypanosoma cruzi MHOM/Pe/2011/Arequipa DTU 5 trypamastigotes assessed as change in serum LDH level at 100 mg/kg, po once daily for 5 consecutive days starting from day 10 post infection measured on day 127 post infection by biochemical analysis relative to control; format: toxicity, organism-based; details: in vivo
[16] = tested on: Mus musculus; test: as §2, with “Hepatotoxicity” for “Cardiotoxicity”, “total bilirubin” for “serum LDH”, “[…],” for “100 mg/kg,”; format: toxicity, organism-based; details: in vivo
In short: (§3)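 Serum clinical chemistry in Arequipa-infected female BALB/c mice. Oral 20 mg·kg-1 per day for 5 days, started day 10 or day 75 pi. Samples taken at day 16 pi or day 81 pi, and on necropsy day. Markers: CK-MB and LDH (U/L), AST, ALT and alkaline phosphatase (U/L), total bilirubin. Results scored relative to infected untreated controls; uninfected reference n = 15.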

[17] = tested on: Mus musculus; test: as §2, with “Hepatotoxicity” for “Cardiotoxicity”, “alkaline phosphatase” for “serum LDH”; format: toxicity, organism-based; details: in vivo
[18] = tested on: Mus musculus; test: as §2, with “Hepatotoxicity” for “Cardiotoxicity”, “alkaline phosphatase” for “serum LDH”, “[…],” for “100 mg/kg,”, “75” for “10”; format: toxicity, organism-based; details: in vivo; in short: as §3
[19] = tested on: Trypanosoma cruzi; test: Antitrypanosomal activity against Trypanosoma cruzi MHOM/Pe/2011/Arequipa DTU 5 epimastigotes assessed as effect on parasite glycolytic pathway by measuring reduction in pyruvate excretion at IC25 after 72 hrs by 1H NMR method; format: functional, organism-based
In short: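 Arequipa epimastigotes exposed at IC25 for 72 h alongside an untreated control. Excreted catabolites were analysed by 1H NMR, and each peak is reported as % variation versus the control. Three separate determinations.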

[20] = tested on: Trypanosoma cruzi; test: Induction of mitochondrial membrane potential disruption in Trypanosoma cruzi MHOM/Pe/2011/Arequipa DTU 5 epimastigotes assessed as inhibition of DNA replication and RNA synthesis at IC25 after 72 hrs by acridine orange staining based flow cytometry relative to control; format: functional
In short: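 Arequipa epimastigotes were exposed for 72 h at IC25. DNA/RNA content was measured as acridine orange fluorescence by flow cytometry and compared with untreated control.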

SMILES	IC50 [1] [µM]	selectivity ratio [2]	IC50 [3] [µM]	IC50 [4] [µM]	selectivity ratio [5]	selectivity ratio [6]	selectivity ratio [7]	selectivity ratio [8]	selectivity ratio [9]	Activity [10] [%]	Activity [11] [%]	Activity [12]	Activity [13]	Activity [14]	Activity [15] [%]	Activity [16] [%]	Activity [17] [%]	Activity [18] [%]	Activity [19]	inhibition (INH) [20] [%]
COc1ccc(C(=O)CCN2CCN(c3ccc(F)cc3)CC2)cc1	1.4	40.2	0.6	1.1	49.1	17.6	39.9	34.6	47.4	7	> 10	inactive	Active	Active	< 10	< 10	< 10	< 10	Active	24.6
COc1ccc(C(=O)CCN2CCN(c3ccc(Cl)cc3)CC2)cc1	9.5	31.5	3.6	3.4	89.6	51.5	76.1	78.7	103	15	> 10	Active	52%	68%	< 10	< 10	< 10	< 10	inactive	18
COc1ccc(C(=O)CCN2CCN(c3ccc([N+](=O)[O-])cc3)CC2)cc1	31.6	18.6	29.4	11.7	50.4	19.2	187	17.5	40.6	52	> 10	inactive	Active	Active	< 10	< 10	< 10	< 10	inactive	72.9
O=C(Cn1ccnc1[N+](=O)[O-])NCc1ccccc1 [BENZNIDAZOLE]	–	–	8.3	12.4	–	–	–	–	–	20	–	–	–	–	–	–	–	–	–	22.4
